Measured values taken from the M2OR odorant receptor database.

Legend:
OR5K1 (Homo sapiens) = biological target: T1, OR5K1 (Homo sapiens) (UniProt Q8NHB7); conditions: stereoisomer not certain
T1 sequence (whole entry): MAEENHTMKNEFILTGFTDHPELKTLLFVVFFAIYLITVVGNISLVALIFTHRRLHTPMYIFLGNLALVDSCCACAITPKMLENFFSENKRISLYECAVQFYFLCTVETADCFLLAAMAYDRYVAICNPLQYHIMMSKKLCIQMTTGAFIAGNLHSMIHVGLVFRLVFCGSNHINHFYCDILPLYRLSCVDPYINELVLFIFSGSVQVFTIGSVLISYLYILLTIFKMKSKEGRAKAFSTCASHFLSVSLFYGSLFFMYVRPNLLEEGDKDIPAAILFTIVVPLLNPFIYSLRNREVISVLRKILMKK
Method in brief: (§1)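 Transient luciferase assays in mammalian cell lines were common, though methods varied by source. The values come from published papers and their supplementary material, with extra details from the original authors when needed. Responsive refers to a measured signal the original authors judged statistically different from baseline, and non-responsive (inactive) to the remainder.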

OR5M3 (Homo sapiens) = biological target: T2, OR5M3 (Homo sapiens) (UniProt Q8NGP4); conditions: stereoisomer not certain
T2 sequence (whole entry): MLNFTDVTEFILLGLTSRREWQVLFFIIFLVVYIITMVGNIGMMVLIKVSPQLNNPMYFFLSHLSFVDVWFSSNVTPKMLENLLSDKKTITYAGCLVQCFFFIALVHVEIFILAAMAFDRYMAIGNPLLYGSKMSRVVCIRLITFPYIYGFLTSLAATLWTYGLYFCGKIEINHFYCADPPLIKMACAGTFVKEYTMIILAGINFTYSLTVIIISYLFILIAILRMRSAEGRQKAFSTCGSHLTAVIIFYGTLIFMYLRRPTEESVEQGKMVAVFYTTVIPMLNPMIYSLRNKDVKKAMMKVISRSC
Method in brief: as §1
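Further: active if original authors judged signal statistically different from baseline.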

Row | Compound | odorant receptor agonist call (OR5K1 (Homo sapiens)) | odorant receptor agonist call (OR5M3 (Homo sapiens))
1 | C=C(C)C1CC=C(C)CC1 (centres undefined) | inactive | inactive
2 | CCc1cccc(O)c1 | inactive | inactive
3 | CCCCCCCC(=O)OCC | inactive | inactive
4 | CCC(C)CO (centres undefined) | inactive | inactive
5 | CCCC(=O)OC | inactive | inactive
6 | COc1ccc2ccc(=O)oc2c1 | inactive | inactive
7 | CC(=O)OCC=Cc1ccccc1 | inactive | inactive
8 | CCOC(=O)C(C)CC (centres undefined) | inactive | inactive
9 | C=C1CCC2(C(C)C)CC12 (centres undefined) | inactive | inactive
10 | CC1=CCC2CC1C2(C)C (centres undefined) | inactive | inactive
11 | CCC=CCCC=O | inactive | inactive
12 | CSSSC | inactive | inactive
13 | CCC=CCCC=CC=O | inactive | inactive
14 | OCC=Cc1ccccc1 | inactive | inactive
15 | CCCCCC(=O)OCC | inactive | inactive
16 | CCOC(=O)C1CCCCC1 | inactive | inactive
17 | CCCCC(C)CCC(=O)O (centres undefined) | inactive | inactive
